Assay results reported in ChEMBL document CHEMBL5247578, “Effective synthesis of benzimidazoles-imidazo[1,2-a]pyrazine conjugates: A comparative study of mono-and bis-benzimidazoles for antitumor activity” (Eur J Med Chem, 2019).

Key:
Assay type in all cases: functional
[1] = tested on: MDA-MB-468; experiment: Antiproliferative activity against human MDA-MB-468 cells assessed as cell growth inhibition at 10 uM incubated for 48 hrs by sulforhodamine B assay relative to control
Procedure, shortened: (§1)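 NCI-60 single-dose screen at 10^-5 M. Cells grown in RPMI 1640 with 5% FBS and 2 mM L-glutamine, plated at 5,000–40,000 cells/well, and preincubated 24 h. Drug (DMSO stock) added and incubated 48 h at 37 °C, 5% CO2. Adherent cells fixed with cold TCA, stained with 0.4% SRB in 1% acetic acid, dye solubilized in 10 mM trizma base, A515 read. Percent growth taken against time-zero and untreated control.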

[2] = tested on: T47D; experiment: Antiproliferative activity against human T47D cells assessed as cell growth inhibition at 10 uM incubated for 48 hrs by sulforhodamine B assay relative to control; procedure, shortened: as §1
[3] = tested on: BT-549; experiment: Antiproliferative activity against human BT-549 cells assessed as cell growth inhibition at 10 uM incubated for 48 hrs by sulforhodamine B assay relative to control
Procedure, shortened: (§2)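 Single-dose NCI-60 prescreen at 10^-5 M. Cells in RPMI 1640 with 5% FBS and 2 mM L-glutamine, seeded 5,000–40,000 cells/well with 24 h preincubation, then drug exposure for 48 h at 37 °C under 5% CO2. Growth read by SRB staining of TCA-fixed cells at 515 nm against time-zero and untreated controls. Negative growth values denote cell kill.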

[4] = tested on: Hs-578T; experiment: Antiproliferative activity against human Hs-578T cells assessed as cell growth inhibition at 10 uM incubated for 48 hrs by sulforhodamine B assay relative to control; procedure, shortened: as §1
[5] = tested on: MDA-MB-231; experiment: Antiproliferative activity against human MDA-MB-231 cells assessed as cell growth inhibition at 10 uM incubated for 48 hrs by sulforhodamine B assay relative to control; procedure, shortened: as §1
[6] = tested on: DU-145; experiment: Antiproliferative activity against human DU-145 cells assessed as cell growth inhibition at 10 uM incubated for 48 hrs by sulforhodamine B assay relative to control
Procedure, shortened: (§3)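 NCI-60 one-dose prescreen at 10^-5 M. Cells grown in RPMI 1640 with 5% FBS and 2 mM glutamine, preincubated 24 h, then exposed 48 h at 37 °C. Adherent lines TCA-fixed, SRB-stained, A515 read. Growth percent relative to time-zero and control; negative values mean cell kill.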

[7] = tested on: TK-10; experiment: Antiproliferative activity against human TK-10 cells assessed as cell growth inhibition at 10 uM incubated for 48 hrs by sulforhodamine B assay relative to control; procedure, shortened: as §1
[8] = tested on: ACHN; experiment: Antiproliferative activity against human ACHN cells assessed as cell growth inhibition at 10 uM incubated for 48 hrs by sulforhodamine B assay relative to control; procedure, shortened: as §2
[9] = tested on: SK-OV-3; experiment: Antiproliferative activity against human SK-OV-3 cells assessed as cell growth inhibition at 10 uM incubated for 48 hrs by sulforhodamine B assay relative to control; procedure, shortened: as §1
[10] = tested on: OVCAR-4; experiment: Antiproliferative activity against human OVCAR-4 cells assessed as cell growth inhibition at 10 uM incubated for 48 hrs by sulforhodamine B assay relative to control; procedure, shortened: as §1
[11] = tested on: OVCAR-3; experiment: Antiproliferative activity against human OVCAR-3 cells assessed as cell growth inhibition at 10 uM incubated for 48 hrs by sulforhodamine B assay relative to control; procedure, shortened: as §1
[12] = tested on: IGROV-1; experiment: Antiproliferative activity against human IGROV-1 cells assessed as cell growth inhibition at 10 uM incubated for 48 hrs by sulforhodamine B assay relative to control; procedure, shortened: as §1
[13] = tested on: UACC-62; experiment: Antiproliferative activity against human UACC-62 cells assessed as cell growth inhibition at 10 uM incubated for 48 hrs by sulforhodamine B assay relative to control; procedure, shortened: as §1
[14] = tested on: UACC-257; experiment: Antiproliferative activity against human UACC-257 cells assessed as cell growth inhibition at 10 uM incubated for 48 hrs by sulforhodamine B assay relative to control; procedure, shortened: as §1
[15] = tested on: SK-MEL-5; experiment: Antiproliferative activity against human SK-MEL-5 cells assessed as cell growth inhibition at 10 uM incubated for 48 hrs by sulforhodamine B assay relative to control; procedure, shortened: as §1
[16] = tested on: SK-MEL-28; experiment: Antiproliferative activity against human SK-MEL-28 cells assessed as cell growth inhibition at 10 uM incubated for 48 hrs by sulforhodamine B assay relative to control; procedure, shortened: as §1
[17] = tested on: U-251; experiment: Antiproliferative activity against human U-251 cells assessed as cell growth inhibition at 10 uM incubated for 48 hrs by sulforhodamine B assay relative to control; procedure, shortened: as §1
[18] = tested on: SNB-19; experiment: Antiproliferative activity against human SNB-19 cells assessed as cell growth inhibition at 10 uM incubated for 48 hrs by sulforhodamine B assay relative to control; procedure, shortened: as §1
[19] = tested on: SF-295; experiment: Antiproliferative activity against human SF-295 cells assessed as cell growth inhibition at 10 uM incubated for 48 hrs by sulforhodamine B assay relative to control; procedure, shortened: as §1
[20] = tested on: SF-268; experiment: Antiproliferative activity against human SF-268 cells assessed as cell growth inhibition at 10 uM incubated for 48 hrs by sulforhodamine B assay relative to control; procedure, shortened: as §1
[21] = tested on: HCC 2998; experiment: Antiproliferative activity against human HCC 2998 cells assessed as cell growth inhibition at 10 uM incubated for 48 hrs by sulforhodamine B assay relative to control; procedure, shortened: as §3
[22] = tested on: COLO 205; experiment: Antiproliferative activity against human COLO 205 cells assessed as cell growth inhibition at 10 uM incubated for 48 hrs by sulforhodamine B assay relative to control; procedure, shortened: as §2
[23] = tested on: EKVX; experiment: Antiproliferative activity against human EKVX cells assessed as cell growth inhibition at 10 uM incubated for 48 hrs by sulforhodamine B assay relative to control; procedure, shortened: as §3
[24] = tested on: SR; experiment: Antiproliferative activity against human SR cells assessed as cell growth inhibition at 10 uM incubated for 48 hrs by sulforhodamine B assay relative to control; procedure, shortened: as §1
[25] = tested on: MOLT-4; experiment: Antiproliferative activity against human MOLT-4 cells assessed as cell growth inhibition at 10 uM incubated for 48 hrs by sulforhodamine B assay relative to control; procedure, shortened: as §1
[26] = tested on: K562; experiment: Antiproliferative activity against human K562 cells assessed as cell growth inhibition at 10 uM incubated for 48 hrs by sulforhodamine B assay relative to control; procedure, shortened: as §1
[27] = tested on: HL-60; experiment: Antiproliferative activity against human HL-60 cells assessed as cell growth inhibition at 10 uM incubated for 48 hrs by sulforhodamine B assay relative to control; procedure, shortened: as §3
[28] = tested on: CAKI-1; experiment: Antiproliferative activity against human CAKI-1 cells assessed as cell growth inhibition at 10 uM incubated for 48 hrs by sulforhodamine B assay relative to control; procedure, shortened: as §2
[29] = tested on: HOP-62; experiment: Antiproliferative activity against human HOP-62 cells assessed as cell growth inhibition at 10 uM incubated for 48 hrs by sulforhodamine B assay relative to control; procedure, shortened: as §3

Row | Structure (SMILES) | inhibition at 10 µM [1] [%] | inhibition at 10 µM [2] [%] | inhibition at 10 µM [4] [%] | inhibition at 10 µM [5] [%] | inhibition at 10 µM [6] [%] | inhibition at 10 µM [8] [%] | inhibition at 10 µM [10] [%] | inhibition at 10 µM [11] [%] | inhibition at 10 µM [12] [%] | inhibition at 10 µM [13] [%] | inhibition at 10 µM [15] [%] | inhibition at 10 µM [17] [%] | inhibition at 10 µM [18] [%] | inhibition at 10 µM [19] [%] | inhibition at 10 µM [20] [%] | inhibition at 10 µM [21] [%] | inhibition at 10 µM [23] [%] | inhibition at 10 µM [24] [%] | inhibition at 10 µM [25] [%] | inhibition at 10 µM [27] [%] | further results
1 | COc1ccc(-c2cn3ccnc3c(-c3ccc4ncn(C5CCCCC5)c4c3)n2)cc1 | 97.4 | -8.6 | 80 | 71.1 | 81.8 | 61 | 46.4 | -26.5 | 53.4 | 65.2 | 92.3 | 80.9 | 68.4 | 92.5 | 49.9 | 62.6 | 56.6 | 91.7 | 82.8 | 98.6 | inhibition at 10 µM [3]: 68.9%; inhibition at 10 µM [7]: 18.5%; inhibition at 10 µM [9]: 74.3%; inhibition at 10 µM [14]: 26.3%; inhibition at 10 µM [16]: 47.7%; inhibition at 10 µM [22]: -8.01%; inhibition at 10 µM [26]: 92%
2 | c1ccc2c(-c3cn4ccnc4c(-c4ccc5ncn(C6CCCCC6)c5c4)n3)cccc2c1 | 10.4 | 41.3 | 3.62 | 20.8 | 5.1 | 6.49 | 19.7 | 2.38 |  | 16.7 | 4.06 |  | 9.08 | 6.34 | 7.84 | 2.23 | 13.2 | 6.92 | 44.7 | 38.9 | inhibition at 10 µM [28]: 25.1%; inhibition at 10 µM [29]: 19.6%; inhibition at 10 µM [26]: 30.9%
3 | Cc1cccc(-c2cn3ccnc3c(-c3ccc4ncn(Cc5ccccc5)c4c3)n2)c1 | 16.6 | 86 | 8.47 | 28.4 | 14.2 | 12.4 | 19.3 | 13.9 | 9.51 | 2.46 | 10.1 | 19.4 | 2.58 | 14.3 | 7.22 |  | 22.3 | 11 | 36.9 | 18.2 | inhibition at 10 µM [28]: 24.8%; inhibition at 10 µM [22]: 11.3%; inhibition at 10 µM [29]: 9.68%
